Assay results: article PMC12166256 (Clinical Pharmacology and Therapeutics, 2025)

Assay: MAD study: safety and tolerability
Type: in vivo, human
Method in brief: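 Healthy males aged 18–55 with BMI 18–30 kg/m² were followed through dosing and a 6–8-day follow-up. Checks: physical examination, clinical laboratory tests, vital signs and 12-lead ECG, with adverse events coded in MedDRA. Events of special interest: ALT ≥2×ULN, QTcF ≥500 ms, Grade ≥2 photosensitivity, symptomatic overdose. Treatment-emergent events were summarised descriptively by organ class, preferred term and dose level for all exposed participants.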

CN1C(=O)c2cccc(OC(F)F)c2[C@H]2C[C@@H]1c1nc3ccc(-c4cnc(C5(N)CCC5)nc4)cc3n12 [Balinatunfib]
Alanine aminotransferase increased TEAE, events (MAD 200 mg BID, N = 8): 0
Alanine aminotransferase increased TEAE, participants (MAD 200 mg BID, N = 8): 0 n (%)
Any event TEAE, events (MAD 200 mg BID, N = 8): 7
Any event TEAE, participants (MAD 200 mg BID, N = 8): 4 (50.0) n (%)
Constipation TEAE, events (MAD 200 mg BID, N = 8): 0
Constipation TEAE, participants (MAD 200 mg BID, N = 8): 0 n (%)
Diarrhea TEAE, events (MAD 200 mg BID, N = 8): 1
Diarrhea TEAE, participants (MAD 200 mg BID, N = 8): 1 (12.5) n (%)
Dry skin TEAE, events (MAD 200 mg BID, N = 8): 2
Dry skin TEAE, participants (MAD 200 mg BID, N = 8): 2 (25.0) n (%)
Dysgeusia TEAE, events (MAD 200 mg BID, N = 8): 1
Dysgeusia TEAE, participants (MAD 200 mg BID, N = 8): 1 (12.5) n (%)
Gastrointestinal disorders TEAE, events (MAD 200 mg BID, N = 8): 1
Gastrointestinal disorders TEAE, participants (MAD 200 mg BID, N = 8): 1 (12.5) n (%)
General disorders and administration site conditions TEAE, events (MAD 200 mg BID, N = 8): 1
General disorders and administration site conditions TEAE, participants (MAD 200 mg BID, N = 8): 1 (12.5) n (%)
Headache TEAE, events (MAD 200 mg BID, N = 8): 0
Headache TEAE, participants (MAD 200 mg BID, N = 8): 0 n (%)
Injury, poisoning, and procedural complications TEAE, events (MAD 200 mg BID, N = 8): 0
Injury, poisoning, and procedural complications TEAE, participants (MAD 200 mg BID, N = 8): 0 n (%)
Investigations TEAE, events (MAD 200 mg BID, N = 8): 0
Investigations TEAE, participants (MAD 200 mg BID, N = 8): 0 n (%)
Medical device site reaction TEAE, events (MAD 200 mg BID, N = 8): 1
Medical device site reaction TEAE, participants (MAD 200 mg BID, N = 8): 1 (12.5) n (%)
Musculoskeletal and connective tissue disorders TEAE, events (MAD 200 mg BID, N = 8): 0
Musculoskeletal and connective tissue disorders TEAE, participants (MAD 200 mg BID, N = 8): 0 n (%)
Nasal dryness TEAE, events (MAD 200 mg BID, N = 8): 2
Nasal dryness TEAE, participants (MAD 200 mg BID, N = 8): 2 (25.0) n (%)
Neck pain TEAE, events (MAD 200 mg BID, N = 8): 0
Neck pain TEAE, participants (MAD 200 mg BID, N = 8): 0 n (%)
Nervous system disorders TEAE, events (MAD 200 mg BID, N = 8): 1
Nervous system disorders TEAE, participants (MAD 200 mg BID, N = 8): 1 (12.5) n (%)
Oropharyngeal pain TEAE, events (MAD 200 mg BID, N = 8): 0
Oropharyngeal pain TEAE, participants (MAD 200 mg BID, N = 8): 0 n (%)
Reproductive system and breast disorders TEAE, events (MAD 200 mg BID, N = 8): 0
Reproductive system and breast disorders TEAE, participants (MAD 200 mg BID, N = 8): 0 n (%)
Respiratory, thoracic, and mediastinal disorders TEAE, events (MAD 200 mg BID, N = 8): 2
Respiratory, thoracic, and mediastinal disorders TEAE, participants (MAD 200 mg BID, N = 8): 2 (25.0) n (%)
Skin and subcutaneous tissue disorders TEAE, events (MAD 200 mg BID, N = 8): 2
Skin and subcutaneous tissue disorders TEAE, participants (MAD 200 mg BID, N = 8): 2 (25.0) n (%)
Sneezing TEAE, events (MAD 200 mg BID, N = 8): 0
Sneezing TEAE, participants (MAD 200 mg BID, N = 8): 0 n (%)
Testicular mass TEAE, events (MAD 200 mg BID, N = 8): 0
Testicular mass TEAE, participants (MAD 200 mg BID, N = 8): 0 n (%)
Wound TEAE, events (MAD 200 mg BID, N = 8): 0
Wound TEAE, participants (MAD 200 mg BID, N = 8): 0 n (%)
PCSA QTcF increase from baseline ]30-60] msec, participants n/N1 (MAD 300 mg BID): four
ALT in the participant with ALT > 3 ULN (MAD 300 mg BID, Day 18, 4 days after the last dose): 181 IU/L
Abdominal pain TEAE, events (MAD 300 mg BID, N = 8): 1
Abdominal pain TEAE, participants (MAD 300 mg BID, N = 8): 1 (12.5) n (%)
Alanine aminotransferase increased TEAE, events (MAD 300 mg BID, N = 8): 1
Alanine aminotransferase increased TEAE, participants (MAD 300 mg BID, N = 8): 1 (12.5) n (%)
Any event TEAE, events (MAD 300 mg BID, N = 8): 3
Any event TEAE, participants (MAD 300 mg BID, N = 8): 2 (25.0) n (%)
Constipation TEAE, events (MAD 300 mg BID, N = 8): 1
Constipation TEAE, participants (MAD 300 mg BID, N = 8): 1 (12.5) n (%)
Diarrhea TEAE, events (MAD 300 mg BID, N = 8): 0
Diarrhea TEAE, participants (MAD 300 mg BID, N = 8): 0 n (%)
Dry skin TEAE, events (MAD 300 mg BID, N = 8): 0
Dry skin TEAE, participants (MAD 300 mg BID, N = 8): 0 n (%)
Dysgeusia TEAE, events (MAD 300 mg BID, N = 8): 0
Dysgeusia TEAE, participants (MAD 300 mg BID, N = 8): 0 n (%)
Gastrointestinal disorders TEAE, events (MAD 300 mg BID, N = 8): 2
Gastrointestinal disorders TEAE, participants (MAD 300 mg BID, N = 8): 1 (12.5) n (%)
General disorders and administration site conditions TEAE, events (MAD 300 mg BID, N = 8): 0
General disorders and administration site conditions TEAE, participants (MAD 300 mg BID, N = 8): 0 n (%)
Headache TEAE, events (MAD 300 mg BID, N = 8): 0
Headache TEAE, participants (MAD 300 mg BID, N = 8): 0 n (%)
Injury, poisoning, and procedural complications TEAE, events (MAD 300 mg BID, N = 8): 0
Injury, poisoning, and procedural complications TEAE, participants (MAD 300 mg BID, N = 8): 0 n (%)
Investigations TEAE, events (MAD 300 mg BID, N = 8): 1
Investigations TEAE, participants (MAD 300 mg BID, N = 8): 1 (12.5) n (%)
Medical device site reaction TEAE, events (MAD 300 mg BID, N = 8): 0
Medical device site reaction TEAE, participants (MAD 300 mg BID, N = 8): 0 n (%)
Musculoskeletal and connective tissue disorders TEAE, events (MAD 300 mg BID, N = 8): 0
Musculoskeletal and connective tissue disorders TEAE, participants (MAD 300 mg BID, N = 8): 0 n (%)
Nasal dryness TEAE, events (MAD 300 mg BID, N = 8): 0
Nasal dryness TEAE, participants (MAD 300 mg BID, N = 8): 0 n (%)
Neck pain TEAE, events (MAD 300 mg BID, N = 8): 0
Neck pain TEAE, participants (MAD 300 mg BID, N = 8): 0 n (%)
Nervous system disorders TEAE, events (MAD 300 mg BID, N = 8): 0
Nervous system disorders TEAE, participants (MAD 300 mg BID, N = 8): 0 n (%)
Oropharyngeal pain TEAE, events (MAD 300 mg BID, N = 8): 0
Oropharyngeal pain TEAE, participants (MAD 300 mg BID, N = 8): 0 n (%)
Reproductive system and breast disorders TEAE, events (MAD 300 mg BID, N = 8): 0
Reproductive system and breast disorders TEAE, participants (MAD 300 mg BID, N = 8): 0 n (%)
Respiratory, thoracic, and mediastinal disorders TEAE, events (MAD 300 mg BID, N = 8): 0
Respiratory, thoracic, and mediastinal disorders TEAE, participants (MAD 300 mg BID, N = 8): 0 n (%)
Skin and subcutaneous tissue disorders TEAE, events (MAD 300 mg BID, N = 8): 0
Skin and subcutaneous tissue disorders TEAE, participants (MAD 300 mg BID, N = 8): 0 n (%)
Sneezing TEAE, events (MAD 300 mg BID, N = 8): 0
Sneezing TEAE, participants (MAD 300 mg BID, N = 8): 0 n (%)
Testicular mass TEAE, events (MAD 300 mg BID, N = 8): 0
Testicular mass TEAE, participants (MAD 300 mg BID, N = 8): 0 n (%)
Wound TEAE, events (MAD 300 mg BID, N = 8): 0
Wound TEAE, participants (MAD 300 mg BID, N = 8): 0 n (%)
participants with AESIs (ALT increase) (MAD, all balinatunfib groups): four
participants with at least one TEAE (MAD, all balinatunfib groups (12/32)): 37.5%
tolerability (all repeated oral doses (100–600 mg total daily dose, 14 days)): well tolerated
